Consider one compound from ChEMBL document CHEMBL3351225, “Design, synthesis, and structure-activity and structure-pharmacokinetic relationship studies of novel [6,6,5] tricyclic fused oxazolidinones leading to the discovery of a potent, selective, and orally bioavailable FXa inhibitor” (J Med Chem, 2014).

The subject of data set [1] is Rattus norvegicus. The experiment in a line: Toxicity in rat assessed as induction of behavioral changes at 50 mg/kg, po dosed once daily for 2 weeks. The data set is classed as organism-based. More on the design: dose 50 mg/kg, route oral. The note with it: in vivo, 336 h. In outline: (§1)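 Subacute toxicity in rats: oral dosing once daily for 2 weeks at 50 mg/kg (medium) or 100 mg/kg (high). Behavior, body weight, food intake, organ coefficients and survival rate were monitored.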

In data set [2] the test system is Rattus norvegicus. The experiment in a line: Antithrombotic activity in rat model of arteriovenous shunt-induced thrombosis assessed as reduction in thrombus formation dosed orally 60 mins before shunt opening. The note with it: po.
Data set [3] concerns Rattus norvegicus. The experiment in a line: Toxicity in rat assessed as induction of behavioral changes at 100 mg/kg, po dosed once daily for 2 weeks. It counts as organism-based. More on the design: dose 100 mg/kg, route oral. The note with it: in vivo, 336 h. The method in brief: as §1
Data set [4] in a line: Elimination half life in Beagle dog at 0.5 mg/kg, iv. It counts as ADME, organism-based, Canis lupus familiaris. More on the design: dose 0.5 mg/kg, route intravenous. The note with it: in vivo. In outline: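 Male dogs, three per group. Dosed orally at 1 mg/kg or by intravenous infusion at 0.5 mg/kg. Vehicle was 5% DMSO + 5% Tween-80 in 90% saline, or 10% DMSO + 10% Tween-80 + 80% PEG400 for the reference drug. Foreleg blood samples were quantified by LC-MS. Parameters came from noncompartmental analysis of mean plasma concentrations.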

The target of data set [5] is T1, Cytochrome P450 2C8 (Homo sapiens, UniProt P10632).
T1 sequence (P10632 whole entry): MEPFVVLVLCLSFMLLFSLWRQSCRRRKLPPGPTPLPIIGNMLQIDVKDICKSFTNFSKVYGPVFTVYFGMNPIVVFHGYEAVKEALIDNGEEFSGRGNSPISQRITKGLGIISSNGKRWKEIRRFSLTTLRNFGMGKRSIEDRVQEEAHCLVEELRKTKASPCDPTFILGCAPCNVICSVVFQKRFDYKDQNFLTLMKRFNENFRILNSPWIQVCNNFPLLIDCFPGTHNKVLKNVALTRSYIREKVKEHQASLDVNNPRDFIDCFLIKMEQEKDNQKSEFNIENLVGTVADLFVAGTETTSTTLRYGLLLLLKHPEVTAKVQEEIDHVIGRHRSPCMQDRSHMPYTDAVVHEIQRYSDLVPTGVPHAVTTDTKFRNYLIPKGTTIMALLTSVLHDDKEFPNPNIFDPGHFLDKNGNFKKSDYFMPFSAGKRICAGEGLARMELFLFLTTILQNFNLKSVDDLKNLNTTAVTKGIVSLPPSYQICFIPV
The experiment in a line: Inhibition of CYP2C8 (unknown origin). It counts as ADME.

The test system of data set [6] is Rattus norvegicus. The experiment in a line: Toxicity in rat assessed as induction of body weight changes at 50 mg/kg, po dosed once daily for 2 weeks. The data set is classed as organism-based. More on the design: dose 50 mg/kg, route oral. The note with it: in vivo, 336 h. The method in brief:
as §1

The test system of data set [7] is Rattus norvegicus. The experiment in a line: Antithrombotic activity in rat model of FeCl3-induced venous thrombosis assessed as reduction in thrombus formation dosed orally 60 mins before thrombus formation. The note with it: po.
Data set [8] has as its target Coagulation factor X (Homo sapiens, UniProt P00742). The experiment in a line: Inhibition of human factor 10a using N-Z-D-Arg-Gly-Arg-pNA, S-2765 chromogenic substrate.
Data set [9] is described as follows: AUC (0 to infinity) in Sprague-Dawley rat at 10 mg/kg, po. The data set is classed as ADME, organism-based. The note with it: plasma. More on the design: time infinity, dose 10 mg/kg, route oral. The method in brief: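 Male Sprague-Dawley rats, 200−220 g, four per group. Vehicle was 5% DMSO + 5% Tween-80 in 90% saline. The reference drug was given in 10% DMSO + 10% Tween-80 + 80% PEG400 (40% solution in saline). Serial retrobulbar vein samples were quantified by LC-MS. Parameters came from noncompartmental analysis of mean plasma concentrations.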

For data set [10], the target named is T2, Coagulation factor VII (Homo sapiens, UniProt P08709).
T2 sequence (P08709 whole entry): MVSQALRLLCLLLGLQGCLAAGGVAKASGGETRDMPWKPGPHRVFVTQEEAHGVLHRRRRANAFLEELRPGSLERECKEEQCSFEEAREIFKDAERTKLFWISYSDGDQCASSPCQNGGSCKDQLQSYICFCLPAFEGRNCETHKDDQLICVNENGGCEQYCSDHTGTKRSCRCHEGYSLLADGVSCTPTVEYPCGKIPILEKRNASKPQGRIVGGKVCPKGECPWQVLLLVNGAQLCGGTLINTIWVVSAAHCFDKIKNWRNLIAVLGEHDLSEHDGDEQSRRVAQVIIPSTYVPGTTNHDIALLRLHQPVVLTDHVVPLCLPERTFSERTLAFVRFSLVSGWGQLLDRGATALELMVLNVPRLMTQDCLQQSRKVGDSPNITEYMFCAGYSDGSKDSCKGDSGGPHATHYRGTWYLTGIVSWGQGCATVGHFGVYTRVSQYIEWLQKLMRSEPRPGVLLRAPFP
The experiment in a line: Inhibition of human factor 7a using S-2366 chromogenic substrate. In outline:
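Human enzyme and inhibitor were premixed and preincubated, then the chromogenic substrate was added. Substrate levels: 300 μM S-2765 (FXa, trypsin); 200 μM S-2366 (FIIa); 2 mM S-2366 (FVIIa, FXIa). pNA release was monitored continuously at 405 nm for 20 min at 37 °C. IC50 was obtained by nonlinear regression.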

Each structure is given as a SMILES string.

Coagulation factor X, sequence (P00742 41-179 limits assumed): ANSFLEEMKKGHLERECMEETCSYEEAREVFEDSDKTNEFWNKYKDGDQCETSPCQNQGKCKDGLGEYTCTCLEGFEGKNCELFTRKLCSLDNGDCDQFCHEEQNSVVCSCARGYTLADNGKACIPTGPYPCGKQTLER
Coagulation factor X, sequence (P00742 235-488 limits assumed): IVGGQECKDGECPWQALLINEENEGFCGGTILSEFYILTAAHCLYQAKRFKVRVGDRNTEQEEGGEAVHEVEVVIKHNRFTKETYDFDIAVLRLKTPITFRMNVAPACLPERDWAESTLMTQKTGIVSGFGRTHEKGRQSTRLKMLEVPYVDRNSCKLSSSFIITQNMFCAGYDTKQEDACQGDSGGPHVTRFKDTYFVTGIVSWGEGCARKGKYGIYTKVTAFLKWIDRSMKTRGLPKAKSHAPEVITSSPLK

In the case of `O=C(NC[C@@H]1OC(=O)N2c3ccc(N4CCOCC4=O)cc3OC[C@@H]12)c1ccc(Cl)s1`, the Activity entry in data set [1], in data set [3] and in data set [6] was “Non-toxic” in each case. Further, the ED50 was 5.28 mg/kg in [2] and 5.63 mg/kg in [7]. The half-life in data set [4] is 3.1 h. Besides, the IC50 in [5] was 99.7 µM; in [8] it was 0.00341 µM; in data set [10], over 100 µM. In addition, the AUC(0-inf) in [9] came to 33000 ng·h/mL.

For orientation: ED50 means the dose that gives a 50% effect, or the effect in half of the subjects. By half-life is commonly meant how long it takes for the measured level to halve. A higher half-life goes with slow decline. What is called IC50 is the midpoint of a concentration-inhibition curve. Lower therefore signals greater potency in that assay. What is called AUC(0-inf) is total exposure, with the tail of the curve extrapolated. The low end stands for less exposure, the high end for more exposure.
